Experimental data: ChEMBL document CHEMBL3297677, “A new 9-alkyladenine-cyclic methylglyoxal diadduct activates wt- and F508del-cystic fibrosis transmembrane conductance regulator (CFTR) in vitro and in vivo” (Eur J Med Chem, 2014)
Calls of active or inactive are those of the source. The rule behind the calls is not given here.

How the values were obtained:
[1] = biological target: T1, Cystic fibrosis transmembrane conductance regulator (Homo sapiens, UniProt P13569); test: Activation of wild-type CFTR (unknown origin) expressed in forskolin-stimulated CHO cells assessed as increase in iodide efflux at 100 uM by gamma counting; format: cell-based
Method in brief: (§1)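 Iodide efflux with a robotic system. Cells were loaded at 37 °C for 30 min in Krebs' solution with 1 mM KI and Na¹²⁵I so the label reached equilibrium. The first three aliquots (t0–t2) in cold Krebs' buffer gave the baseline, and compound medium was used for t3–t8. Residual radioactivity was extracted with 0.1 M NaOH/0.1% SDS and gamma-counted. Relative rate = k_peak − k_basal (min⁻¹), expressed as % of maximal activation. EC50 came from nonlinear regression.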
Target sequence in this assay (P13569 whole entry, looked up): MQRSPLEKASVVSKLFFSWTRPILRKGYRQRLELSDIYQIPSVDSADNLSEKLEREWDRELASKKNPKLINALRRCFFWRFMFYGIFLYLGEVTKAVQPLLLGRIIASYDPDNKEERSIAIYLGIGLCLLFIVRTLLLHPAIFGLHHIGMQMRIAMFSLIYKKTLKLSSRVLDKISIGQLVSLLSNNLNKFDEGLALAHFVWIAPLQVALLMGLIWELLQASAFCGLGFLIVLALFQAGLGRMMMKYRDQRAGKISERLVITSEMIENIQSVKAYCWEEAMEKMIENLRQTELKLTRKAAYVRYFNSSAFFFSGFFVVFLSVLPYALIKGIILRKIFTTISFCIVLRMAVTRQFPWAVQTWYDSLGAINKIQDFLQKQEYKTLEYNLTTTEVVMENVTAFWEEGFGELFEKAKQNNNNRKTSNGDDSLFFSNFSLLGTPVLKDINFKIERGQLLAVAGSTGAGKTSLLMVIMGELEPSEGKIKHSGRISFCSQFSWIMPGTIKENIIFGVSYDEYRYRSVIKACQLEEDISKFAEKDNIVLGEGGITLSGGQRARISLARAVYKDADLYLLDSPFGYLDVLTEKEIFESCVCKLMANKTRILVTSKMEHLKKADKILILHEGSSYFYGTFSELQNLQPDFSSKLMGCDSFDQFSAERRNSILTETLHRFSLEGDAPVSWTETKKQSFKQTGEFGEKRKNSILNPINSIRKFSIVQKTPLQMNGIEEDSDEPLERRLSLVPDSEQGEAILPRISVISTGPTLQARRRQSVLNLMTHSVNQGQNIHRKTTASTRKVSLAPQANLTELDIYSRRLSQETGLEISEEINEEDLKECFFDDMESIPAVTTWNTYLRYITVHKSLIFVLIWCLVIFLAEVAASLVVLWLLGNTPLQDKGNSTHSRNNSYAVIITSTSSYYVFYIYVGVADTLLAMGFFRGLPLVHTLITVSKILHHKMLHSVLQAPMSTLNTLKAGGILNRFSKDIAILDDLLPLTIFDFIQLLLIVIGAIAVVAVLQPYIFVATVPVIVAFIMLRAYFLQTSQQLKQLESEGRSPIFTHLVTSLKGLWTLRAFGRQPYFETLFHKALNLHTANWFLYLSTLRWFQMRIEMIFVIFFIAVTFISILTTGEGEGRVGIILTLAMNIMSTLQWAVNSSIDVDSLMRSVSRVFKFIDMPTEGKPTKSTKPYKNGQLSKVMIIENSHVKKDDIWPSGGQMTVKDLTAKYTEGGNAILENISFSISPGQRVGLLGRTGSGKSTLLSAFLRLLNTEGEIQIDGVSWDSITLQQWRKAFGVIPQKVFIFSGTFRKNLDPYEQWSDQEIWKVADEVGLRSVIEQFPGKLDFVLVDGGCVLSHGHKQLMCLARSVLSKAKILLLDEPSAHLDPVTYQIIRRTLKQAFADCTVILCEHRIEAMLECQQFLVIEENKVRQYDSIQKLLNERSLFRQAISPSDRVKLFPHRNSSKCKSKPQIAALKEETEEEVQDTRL

[2] = test system: CHO; test: Cytotoxicity against wild-type CFTR transfected CHO cells upto 300 uM after 24 hrs by MTT assay; format: cell-based, Cricetulus griseus; conditions: chinese hamster
Method in brief: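 Wt-CFTR CHO cells were exposed for 24 h, and viability was read by MTT reduction to formazan. Controls were untreated cells and cells deprived of medium for 24 h.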

[3] = biological target: T1, Cystic fibrosis transmembrane conductance regulator; test: Activation of CFTR in human MM39 cells by DiSBAC2(3) dye based fluorescence analysis; format: cell-based
Method in brief: (§2)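 Human tracheal gland MM39 cells were imaged cell by cell with the potential-sensitive oxonol probe DiSBAC2(3) (ex 535 nm, em 560 nm). Signal is Fx = (Ft − F0)/F0 × 100 relative to the time of stimulus addition. Histograms show the stable fluorescence variation, as mean ± SEM. The CFTR inhibitor CFTRinh-172 was used at 1 µM. Runs were done with or without forskolin.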
Target sequence in this assay (P13569 whole entry, looked up): as above

[4] = biological target: T1, Cystic fibrosis transmembrane conductance regulator; test: Activation of CFTR in forskolin-stimulated human MM39 cells by DiSBAC2(3) dye based fluorescence analysis in presence of 1 uM CFTRinh-172; format: cell-based; method in brief: as §2
Target sequence in this assay (P13569 whole entry, looked up): as above

[5] = test system: Rattus norvegicus; test: Potentiation of isprenaline-induced salivary secretion in male Wistar rat assessed as net weight of saliva secreted at 30 uM, sc followed by treatment with 1 mM cholinergic inhibitor atropine; format: functional, organism-based
Method in brief: (§3)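 Male Wistar rats (250–300 g) were held supine. Basal secretion was blocked with atropine (1 mM). Saline containing 1 mM atropine plus compound (30 µM), isoprenaline (10 µM) or both was then injected subcutaneously into the cheek. Saliva was collected on paper pieces changed every 4 min and weighed. Secretion rate = saliva weight / collection time (min) / body weight (g).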

[6] = biological target: T1, Cystic fibrosis transmembrane conductance regulator; test: Activation of CFTR in forskolin-stimulated human MM39 cells by DiSBAC2(3) dye based fluorescence analysis; format: cell-based; method in brief: as §2
Target sequence in this assay (P13569 whole entry, looked up): as above

[7] = biological target: T1, Cystic fibrosis transmembrane conductance regulator; test: Activation of wild-type CFTR (unknown origin) expressed in forskolin-stimulated CHO cells assessed as increase in iodide efflux by gamma counting; format: cell-based; method in brief: as §1
Target sequence in this assay (P13569 whole entry): as the sequence (P13569 whole entry, looked up) above

[8] = biological target: T1, Cystic fibrosis transmembrane conductance regulator; test: Activation of CFTR in human MM39 cells by DiSBAC2(3) dye based fluorescence analysis in presence of 1 uM CFTRinh-172; format: cell-based; method in brief: as §2
Target sequence in this assay (P13569 whole entry, looked up): as above

[9] = test system: Rattus norvegicus; test: Effect on salivary secretion in male Wistar rat assessed as net weight of saliva secreted at 30 uM, sc followed by treatment with 1 mM cholinergic inhibitor atropine; format: functional, organism-based; method in brief: as §3
[10] = biological target: Cystic fibrosis transmembrane conductance regulator (Homo sapiens, UniProt P13569, F508DEL); test: (§4) Activation of CFTR F508 deletion mutant in forskolin-stimulated and miglustat-corrected human […] cells assessed as increase in iodide efflux by gamma counting; format: cell-based; method in brief: as §1
[11] = test system: Cystic fibrosis transmembrane conductance regulator (Homo sapiens), P13569 [F508del]; test: as §4; format: cell-based; method in brief: as §1
Chain of Cystic fibrosis transmembrane conductance regulator (Homo sapiens), P13569 [F508del] (P13569 as listed by the source): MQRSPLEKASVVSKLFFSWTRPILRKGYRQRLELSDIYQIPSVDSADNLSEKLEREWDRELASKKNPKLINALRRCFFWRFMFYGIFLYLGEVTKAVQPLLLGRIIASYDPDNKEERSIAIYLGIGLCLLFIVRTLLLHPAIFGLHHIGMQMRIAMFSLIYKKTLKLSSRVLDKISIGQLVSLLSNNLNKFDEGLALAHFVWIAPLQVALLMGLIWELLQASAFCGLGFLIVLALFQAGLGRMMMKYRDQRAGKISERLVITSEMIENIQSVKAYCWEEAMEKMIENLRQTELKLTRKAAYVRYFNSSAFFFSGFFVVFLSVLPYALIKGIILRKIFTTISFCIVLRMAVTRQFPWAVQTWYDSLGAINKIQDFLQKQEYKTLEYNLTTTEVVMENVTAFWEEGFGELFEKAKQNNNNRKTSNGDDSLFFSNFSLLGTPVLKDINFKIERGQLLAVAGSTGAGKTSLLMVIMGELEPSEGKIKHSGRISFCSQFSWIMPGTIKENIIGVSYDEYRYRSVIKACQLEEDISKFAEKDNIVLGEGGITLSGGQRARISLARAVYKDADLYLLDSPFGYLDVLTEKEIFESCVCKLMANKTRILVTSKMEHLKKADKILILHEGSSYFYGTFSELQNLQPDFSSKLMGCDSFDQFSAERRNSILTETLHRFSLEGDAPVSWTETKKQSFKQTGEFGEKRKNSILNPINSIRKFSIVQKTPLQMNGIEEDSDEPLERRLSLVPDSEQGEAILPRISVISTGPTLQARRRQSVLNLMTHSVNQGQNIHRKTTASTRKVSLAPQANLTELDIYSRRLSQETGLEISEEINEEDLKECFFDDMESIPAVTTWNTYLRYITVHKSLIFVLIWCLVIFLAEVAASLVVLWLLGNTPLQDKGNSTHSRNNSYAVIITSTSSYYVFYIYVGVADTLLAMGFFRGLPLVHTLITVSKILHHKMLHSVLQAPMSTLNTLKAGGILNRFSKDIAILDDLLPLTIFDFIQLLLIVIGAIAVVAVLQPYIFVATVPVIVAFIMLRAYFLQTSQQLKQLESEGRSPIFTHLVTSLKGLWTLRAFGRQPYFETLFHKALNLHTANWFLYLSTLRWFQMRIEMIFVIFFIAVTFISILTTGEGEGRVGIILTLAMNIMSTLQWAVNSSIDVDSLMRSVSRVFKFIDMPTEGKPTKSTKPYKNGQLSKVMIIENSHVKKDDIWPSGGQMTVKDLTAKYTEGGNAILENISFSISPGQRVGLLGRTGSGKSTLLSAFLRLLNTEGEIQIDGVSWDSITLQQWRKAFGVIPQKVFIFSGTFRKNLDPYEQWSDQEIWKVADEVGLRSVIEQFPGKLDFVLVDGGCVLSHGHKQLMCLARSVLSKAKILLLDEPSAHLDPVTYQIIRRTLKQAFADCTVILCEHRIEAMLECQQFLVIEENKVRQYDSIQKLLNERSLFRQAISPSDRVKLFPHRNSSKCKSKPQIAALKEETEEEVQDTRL

Chain of Cystic fibrosis transmembrane conductance regulator (Homo sapiens, UniProt P13569, F508DEL) (P13569 as listed by the source): as above

C#CCn1cnc2c1N=CN1C2=N[C@](C)(C(=O)O)[C@@H](O)[C@@]1(C)O
Activity [1]: inactive

C[C@]1(C(=O)O)N=C2c3ncn(CCCc4ccccc4)c3N=CN2[C@](C)(O)[C@@H]1O
Activity [1]: inactive

CCCCn1cnc2c1N=CN1C2=N[C@](C)(C(=O)O)[C@@H](O)[C@@]1(C)O
Activity [1]: inactive

Cn1cnc2c1N=CN1C2=N[C@](C)(C(=O)O)[C@@H](O)[C@@]1(C)O
Activity [1]: inactive

C[C@]1(C(=O)O)N=C2c3ncn(Cc4ccccc4)c3N=CN2[C@](C)(O)[C@@H]1O
Activity [1]: inactive

C[C@]1(C(=O)O)N=C2c3ncn(CCCO)c3N=CN2[C@](C)(O)[C@@H]1O
Activity [1]: inactive

C=CCn1cnc2c1N=CN1C2=N[C@](C)(C(=O)O)[C@@H](O)[C@@]1(C)O
Activity [2]: Non-toxic | Activity [3]: Active | Activity [4]: inactive | Activity [5]: Active | Activity [6]: Active | EC50 [7]: 7.5 µM | Activity [1]: Active | Activity [8]: inactive | Activity [9]: inactive | EC50 [10]: 104 µM | Activity [11]: Dose-dependent effect

C=CCn1cnc2c1N=CN1C2=N[C@](C)(C(=O)O)[C@H](O)[C@]1(C)O
EC50 [7]: 2.1 µM

CCn1cnc2c1N=CN1C2=N[C@](C)(C(=O)O)[C@@H](O)[C@@]1(C)O
Activity [1]: inactive

CC(C)n1cnc2c1N=CN1C2=N[C@](C)(C(=O)O)[C@@H](O)[C@@]1(C)O
Activity [1]: inactive
